In brackets after ≈: the same amount, converted by molar mass.
Experiments:
[1] = tested on: Mycobacterium tuberculosis; assay: Antimycobacterial activity against wild type Mycobacterium tuberculosis H37Rv NRP-2 stage after 3 weeks under anaerobic condition; assay type: functional; conditions: 504 h
Outline: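 H37Rv was anaerobically adapted from OD650 0.005 in glycerol-free Dubos broth, in sealed stirred tubes (head-space ratio 0.5) for 3 weeks at 37°C. Cultures were dispensed in an anaerobic chamber onto drug (2% DMSO final) and held anaerobically 7 days at 37°C. Cells were washed, 2-fold diluted and spotted on 7H11 agar for 3 weeks. MAC: 90% reduction in visible growth. Isoniazid and metronidazole controls; CFU counts corroborated.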

[2] = tested on: Mycobacterium tuberculosis; assay: Antimycobacterial activity against wild type Mycobacterium tuberculosis H37Rv ATCC 27294 after 2 weeks; assay type: functional; conditions: 336 h
Outline: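 M. tuberculosis H37Rv was grown in 7H9 with 0.05% Tween 80, 0.2% glycerol and ADC to OD650 0.2, then diluted 1:1000. It was added to 2-fold serial drug dilutions in the same medium (11 dilutions, 200 µM to 0.19 µM). Plates were incubated 2 weeks at 37°C and MIC99 read macroscopically. Three independent determinations.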

[3] = tested on: Mycobacterium tuberculosis; assay: Ratio of Kcat/Km for Mycobacterium tuberculosis F420-dependent nitroreductase by Michaelis-Menten equation
Outline: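 Buffer was 200 mM Tris pH 8.0 with 0.01% Triton X-100 and 20 µM H2F420. H2F420 was made with recombinant Mtb FGD1, which was then heat-inactivated (65°C, 10 min) and removed by ultrafiltration. F420 came from M. smegmatis.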

SMILES	MBC [1] [µM]	MIC [2] [µM]	kcat/Km [3] [M⁻¹ s⁻¹]
O=[N+]([O-])c1cn2c(n1)OC[C@@H](NCCCc1ccc(OC(F)(F)F)cc1)C2	3.12 (≈ 1.21 µg/mL)	0.078 (≈ 0.0301 µg/mL)	5120
O=[N+]([O-])c1cn2c(n1)OC[C@@H](NCc1ccc(OC(F)(F)F)cc1)C2	12.5 (≈ 4.48 µg/mL)	0.31 (≈ 0.111 µg/mL)	2870
O=[N+]([O-])c1cn2c(n1)[S+]([O-])C[C@@H](OCc1ccc(OC(F)(F)F)cc1)C2 (stereo partly drawn)	50 (≈ 19.6 µg/mL)	> 100	–
CN1C[C@@H](OCc2ccc(OC(F)(F)F)cc2)Cn2cc([N+](=O)[O-])nc21	≥ 100	6.25 (≈ 2.33 µg/mL)	1020
N[C@@H]1COc2nc([N+](=O)[O-])cn2C1	> 500	> 100	–
O=[N+]([O-])c1cn2c(n1)SC[C@H](OCc1ccc(OC(F)(F)F)cc1)C2	50 (≈ 18.8 µg/mL)	50 (≈ 18.8 µg/mL)	–
O=[N+]([O-])c1cn2c(n1)CC[C@@H](OCc1ccc(OC(F)(F)F)cc1)C2	250 (≈ 89.3 µg/mL)	25 (≈ 8.93 µg/mL)	400
O=[N+]([O-])c1cn2c(n1)OC[C@@H](NCc1ccc(OCc3ccc(F)cc3)cc1)C2	2 (≈ 0.797 µg/mL)	0.2 (≈ 0.0797 µg/mL)	7530
O=[N+]([O-])c1cn2c(n1)SC[C@@H](OCc1ccc(OC(F)(F)F)cc1)C2	25 (≈ 9.38 µg/mL)	0.8 (≈ 0.3 µg/mL)	2430
O=C(COc1ccc(OC(F)(F)F)cc1)N[C@@H]1COc2nc([N+](=O)[O-])cn2C1	62.5 (≈ 25.1 µg/mL)	0.05 (≈ 0.0201 µg/mL)	283
O=[N+]([O-])c1cn2c(n1)NC[C@@H](OCc1ccc(OC(F)(F)F)cc1)C2	125 (≈ 44.8 µg/mL)	0.8 (≈ 0.287 µg/mL)	4050
O=CN1CC(OCc2ccc(OC(F)(F)F)cc2)Cn2cc([N+](=O)[O-])nc21 (single isomer, unassigned)	25 (≈ 9.66 µg/mL)	3.2 (≈ 1.24 µg/mL)	1080
O=[N+]([O-])c1cn2c(n1)OC[C@@H](NCCc1ccc(OC(F)(F)F)cc1)C2	6.25 (≈ 2.33 µg/mL)	0.16 (≈ 0.0596 µg/mL)	1830
CC(=O)N1CC(OCc2ccc(OC(F)(F)F)cc2)Cn2cc([N+](=O)[O-])nc21 (single isomer, unassigned)	31.2 (≈ 12.5 µg/mL)	6.25 (≈ 2.5 µg/mL)	–
O=[N+]([O-])c1cn2c(n1)S(=O)(=O)C[C@@H](OCc1ccc(OC(F)(F)F)cc1)C2	25 (≈ 10.2 µg/mL)	> 100	–
O=[N+]([O-])c1cn2c(n1)OC[C@@H](OCc1ccc(OC(F)(F)F)cc1)C2 [PRETOMANID]	6.25 (≈ 2.25 µg/mL)	0.8 (≈ 0.287 µg/mL)	2580
CCCCc1ccc(CN[C@@H]2COc3nc([N+](=O)[O-])cn3C2)cc1	50 (≈ 16.5 µg/mL)	0.78 (≈ 0.258 µg/mL)	900
O=[N+]([O-])c1cn2c(n1)OC[C@@H](NCc1ccc(OCc3ccccc3)cc1)C2	6.25 (≈ 2.38 µg/mL)	0.15 (≈ 0.0571 µg/mL)	3450
O=[N+]([O-])c1cn2c(n1)OC[C@@H](NCc1ccc(OCc3ccc(OC(F)(F)F)cc3)cc1)C2	1.56 (≈ 0.724 µg/mL)	0.16 (≈ 0.0743 µg/mL)	1230
O=[N+]([O-])c1cn2c(n1)OC[C@@H](NCCCCc1ccc(OC(F)(F)F)cc1)C2	3.13 (≈ 1.25 µg/mL)	0.039 (≈ 0.0156 µg/mL)	8570
O=[N+]([O-])c1cn2c(n1)OC[C@@H](NCCCCCc1ccc(OC(F)(F)F)cc1)C2	6.25 (≈ 2.59 µg/mL)	0.078 (≈ 0.0323 µg/mL)	15200
